ChEMBL document CHEMBL1944523, “Benzimidazolones: a new class of selective peroxisome proliferator-activated receptor γ (PPARγ) modulators” (J Med Chem, 2011)
Activity calls are given as the source filed them. No cut-off for these calls is given here.

Legend:
[1] = target: T1, Peroxisome proliferator-activated receptor gamma (Homo sapiens) (UniProt P37231); test: Binding affinity to human wild type PPARgamma LBD expressed in COS1 cells co-expressing GAL4 by scintillation proximity assay; type: cell-based; conditions: COS-1
T1 sequence (whole entry): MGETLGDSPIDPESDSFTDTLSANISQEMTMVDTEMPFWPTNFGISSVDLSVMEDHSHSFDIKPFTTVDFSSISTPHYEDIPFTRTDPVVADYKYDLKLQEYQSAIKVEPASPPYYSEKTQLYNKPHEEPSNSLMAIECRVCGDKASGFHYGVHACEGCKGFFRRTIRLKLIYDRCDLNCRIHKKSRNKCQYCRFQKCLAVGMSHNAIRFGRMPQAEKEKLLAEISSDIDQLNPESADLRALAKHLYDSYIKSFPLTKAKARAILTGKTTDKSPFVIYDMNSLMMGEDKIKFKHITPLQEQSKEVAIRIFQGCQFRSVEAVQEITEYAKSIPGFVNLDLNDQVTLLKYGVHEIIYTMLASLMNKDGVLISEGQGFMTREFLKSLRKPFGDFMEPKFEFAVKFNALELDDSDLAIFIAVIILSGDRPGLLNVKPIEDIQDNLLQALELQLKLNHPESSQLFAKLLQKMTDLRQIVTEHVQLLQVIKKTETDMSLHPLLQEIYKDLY

COS-1 = test: Binding affinity to human PPARgamma LBD Y473A mutant expressed in COS1 cells co-expressing GAL4 by scintillation proximity assay; type: cell-based
Mus musculus [2] = test: Antidiabetic activity in db/db C57BLKS/J-m +/+ Leprdb mouse assessed as reduction of glucose level at 10 mg/kg, po qd for 10 days measured on 11 relative to control; type: functional; parameters: scale not given: the % may be the effect or the level left
Summary of the method: (§1)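 Male db/db (C57BLKS/J-m +/+Leprdb) mice, 12−13 weeks old, seven per group, chow and water freely available; once-daily oral gavage in 0.25% methylcellulose vehicle for 11 days. Tail blood drawn just before next dose on days 0, 4, 7 and 11 for plasma glucose. Value is percent correction versus vehicle control; mean of n = 7; rosiglitazone 10 mpk positive control.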

[3] = AUC in db/db C57BLKS/J-m +/+ Leprdb mouse at 10 mg/kg, po qd for 10 days measured on day 11; type: ADME, organism-based; parameters: dose 10 mg/kg, route oral; conditions: plasma
Summary of the method: (§2)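 Male db/db (C57BLKS/J-m +/+Leprdb) mice aged 12−13 weeks, seven per group, gavaged once daily with compound in 0.25% methylcellulose vehicle. Total compound exposure measured at study end: plasma acidified with 0.5 M formate buffer pH 3.0, protein precipitated with acetonitrile, quantified by LC−MS−MS against calibration curves in control plasma.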

Mus musculus [4] = test: Toxicity in po dosed db/db C57BLKS/J-m +/+ Leprdb mouse assessed as increase in water content of epididymal fat pad administered qd for 10 days measured on day 11 by vaccum drying method; type: organism-based; conditions: in vivo, 240 h
Summary of the method: (§3)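 Male db/db mice, seven per group, gavaged daily in 0.25% methylcellulose; after day 11 dosing epididymal fat pads excised, weighed, vacuum centrifugal-dried over 24 h, reweighed to give water content; mean of seven determinations.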

Rattus norvegicus [5] = test: Antidiabetic activity in obese insulin resistant Zucker fa/fa rat assessed as decrease in free fatty acids level in plasma at 1 to 100 mg/kg qd for 7 days; type: functional, organism-based
Summary of the method: (§4)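 Obese insulin-resistant Zucker fa/fa rats (n = 8) dosed daily for 7 days with vehicle or compound. Tail-nick blood taken 1 day before dosing and 1 day after the seventh dose; plasma insulin by rat insulin RIA, free fatty acids and triglyceride by enzymatic kits per manufacturer instructions.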

Rattus norvegicus [6] = test: Antidiabetic activity in obese insulin resistant Zucker fa/fa rat assessed as decrease in insulin level in plasma at 1 to 100 mg/kg qd for 7 days; type: functional, organism-based; summary of the method: as §4
Rattus norvegicus [7] = test: Antidiabetic activity in obese insulin resistant Zucker fa/fa rat assessed as decrease in triglyceride level in plasma at 1 to 100 mg/kg qd for 7 days; type: functional, organism-based; summary of the method: as §4
Rattus norvegicus [8] = test: Antidiabetic activity in obese insulin resistant Zucker fa/fa rat assessed as decrease in insulin level in plasma administered qd for 7 days
[9] = target: T2, Peroxisome proliferator-activated receptor gamma (Homo sapiens, UniProt P37231); test: Binding affinity to human PPARgamma by scintillation proximity assay
T2 sequence (P37231 whole entry): T1 sequence (whole entry)
Summary of the method: (§5)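 Scintillation proximity binding assay on PPAR receptors giving IC50; mean of three determinations.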

[10] = target: T2, Peroxisome proliferator-activated receptor gamma; test: Agonist activity at human PPARgamma expressed in COS-1 cells co-expressing with Gal4 by transactivation assay; type: functional, cell-based
Summary of the method: (§6)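 GAL4-PPAR chimeric receptor transactivation in transiently co-transfected COS-1 cells with a GAL4-responsive reporter; potency as EC50 and maximum activation expressed relative to rosiglitazone; triplicate, mean reported.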

[11] = target: T1, Peroxisome proliferator-activated receptor gamma (Homo sapiens); test: Agonist activity at human PPARgamma expressed in COS-1 cells co-expressing with Gal4 by transactivation assay relative to rosiglitazone; type: functional, cell-based; summary of the method: as §6
[12] = target: T3, Peroxisome proliferator-activated receptor alpha (Homo sapiens, UniProt Q07869); test: Binding affinity to human PPARalpha expressed in COS-1 by scintillation proximity assay; summary of the method: as §5
T3 sequence (Q07869 whole entry): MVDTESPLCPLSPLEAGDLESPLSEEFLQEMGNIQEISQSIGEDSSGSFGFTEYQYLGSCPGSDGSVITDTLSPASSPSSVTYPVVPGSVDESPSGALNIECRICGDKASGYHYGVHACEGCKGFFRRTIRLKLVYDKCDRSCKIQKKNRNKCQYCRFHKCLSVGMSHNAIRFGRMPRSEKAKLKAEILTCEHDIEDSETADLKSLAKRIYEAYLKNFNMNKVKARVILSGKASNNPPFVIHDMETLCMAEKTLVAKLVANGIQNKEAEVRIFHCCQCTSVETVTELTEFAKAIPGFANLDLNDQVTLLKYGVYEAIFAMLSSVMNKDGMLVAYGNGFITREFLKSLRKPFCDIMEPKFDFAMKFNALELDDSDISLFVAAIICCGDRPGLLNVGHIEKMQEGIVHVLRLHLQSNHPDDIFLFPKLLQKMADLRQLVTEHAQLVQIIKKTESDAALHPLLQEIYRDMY

[13] = target: T4, Peroxisome proliferator-activated receptor delta (Homo sapiens, UniProt Q03181); test: Binding affinity to PPARdelta by scintillation proximity assay; summary of the method: as §5
T4 sequence (Q03181 whole entry): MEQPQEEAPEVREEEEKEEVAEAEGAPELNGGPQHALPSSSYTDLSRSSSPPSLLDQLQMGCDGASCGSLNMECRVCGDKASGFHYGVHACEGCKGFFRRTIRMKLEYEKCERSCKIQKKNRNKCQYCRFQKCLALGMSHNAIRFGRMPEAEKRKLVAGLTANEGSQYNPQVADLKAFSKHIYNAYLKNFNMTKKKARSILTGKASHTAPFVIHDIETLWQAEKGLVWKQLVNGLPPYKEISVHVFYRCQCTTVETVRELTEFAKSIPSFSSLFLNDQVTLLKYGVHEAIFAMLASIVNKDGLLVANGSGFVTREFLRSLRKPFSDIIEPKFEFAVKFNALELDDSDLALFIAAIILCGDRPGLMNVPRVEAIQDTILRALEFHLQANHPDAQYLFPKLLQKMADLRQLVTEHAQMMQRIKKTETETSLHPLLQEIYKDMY

[14] = Drug uptake in db/db C57BLKS/J-m +/+ Leprdb mouse at 10 mg/kg, po qd for 10 days measured in day 11 by LC-MS/MS analysis; type: ADME, organism-based; parameters: dose 10 mg/kg, route oral; conditions: in vivo; summary of the method: as §2
Rattus norvegicus [15] = test: Dose normalized AUC in rat at 2 mg/kg, po by LC-MS/MS analysis; type: ADME, organism-based; parameters: dose 2 mg/kg, route oral; conditions: in vivo
Summary of the method: (§7)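 Rat pharmacokinetics: 2 mpk oral in 5% methylcellulose, 0.5 mpk iv in ethanol/PEG400/water (1/4/5). Blood sampled at set intervals; plasma acidified with 0.5 M formate buffer pH 3.0, acetonitrile-precipitated, quantified by LC−MS−MS against spiked control-plasma calibration curves.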

Rattus norvegicus [16] = test: Plasma clearance in rat at 0.5 mg/kg, iv and 2 mg/kg, po by LC-MS/MS analysis; type: ADME, organism-based; conditions: in vivo; summary of the method: as §7
[17] = Half life in rat at 0.5 mg/kg, iv and 2 mg/kg, po by LC-MS/MS analysis; type: ADME, organism-based; conditions: in vivo; summary of the method: as §7
[18] = Oral bioavailability in rat at 2 mg/kg by LC-MS/MS analysis; type: ADME, organism-based; conditions: in vivo; summary of the method: as §7
[19] = target: T2, Peroxisome proliferator-activated receptor gamma; test: Partial agonist activity at human PPARgamma LBD assessed as activation of CBP1-453 by HTRF assay; type: functional
[20] = target: T2, Peroxisome proliferator-activated receptor gamma; test: Partial agonist activity at human PPARgamma LBD assessed as activation of PGC1 by HTRF assay; type: functional
[21] = target: T2, Peroxisome proliferator-activated receptor gamma; test: Partial agonist activity at human PPARgamma LBD assessed as activation of Src-1 by HTRF assay; type: functional
[22] = target: T2, Peroxisome proliferator-activated receptor gamma; test: Partial agonist activity at human PPARgamma LBD assessed as activation of PBP by HTRF assay; type: functional
Mus musculus [23] = test: Antidiabetic activity in db/db C57BLKS/J-m +/+ Leprdb mouse assessed as reduction of glucose level at 30 mg/kg, po qd for 10 days measured on 11 relative to control; type: functional; parameters: scale not given: the % may be the effect or the level left; summary of the method: as §1
Mus musculus [24] = test: Antidiabetic activity in db/db C57BLKS/J-m +/+ Leprdb mouse assessed as reduction of glucose level at 20 mg/kg, po qd for 10 days measured on 11 relative to control; type: functional; parameters: scale not given: the % may be the effect or the level left; summary of the method: as §1
Mus musculus [25] = test: Toxicity in db/db C57BLKS/J-m +/+ Leprdb mouse assessed as increase in water content of epididymal fat pad at 10 to 50 mg/kg, po qd for 10 days measured on day 11 by vaccum drying method; type: organism-based; parameters: dose 10-50 mg/kg, route oral; conditions: in vivo, 240 h; summary of the method: as §3

| SMILES | Activity [1] | Activity (COS-1) | Activity (Mus musculus [2]) [%] | IC50 [9] [nM] | EC50 [10] [nM] | Emax [11] [%] | IC50 [12] [nM] | IC50 [13] [nM] | AUC at 240 h [14] [µM·h] | AUC/dose (Rattus norvegicus [15]) [µM·kg·h/mg] | clearance (Rattus norvegicus [16]) [mL/min/kg] | half-life [17] [h] | bioavailability [18] [%] | EC50 [19] [nM] | EC50 [20] [nM] | EC50 [21] [nM] | EC50 [22] [nM] | also measured |
| --- | --- | --- | --- | --- | --- | --- | --- | --- | --- | --- | --- | --- | --- | --- | --- | --- | --- | --- |
| CN(CCOc1ccc(CC2SC(=O)NC2=O)cc1)c1ccccn1 (stereo not drawn) [ROSIGLITAZONE] | Active | inactive | 60 | – | – | – | – | – | – | – | – | – | – | – | – | – | – | AUC at 240 h [3]: 220 µM·h; Activity (Mus musculus [4]): Dose-dependent effect; Activity (Rattus norvegicus [5]): Active; Activity (Rattus norvegicus [6]): Active; Activity (Rattus norvegicus [7]): Active; ED50 (Rattus norvegicus [8]): 312 µM·h |
| COc1ccc2c(-n3c(=O)n(Cc4ccc(Cl)c(O[C@H](C)C(=O)O)c4)c4ccccc43)noc2c1 | – | – | – | 6.9 | 28.1 | 31 | > 50000 | > 50000 | 576 | 1.5 | 11.4 | 5 | 48 | > 50000 | 2 | > 50000 | 3 | Activity (Mus musculus [23]): 39% |
| COc1ccc2c(-n3c(=O)n(Cc4cc([C@@]5(C)OC(=O)NC5=O)ccc4Cl)c4ccccc43)noc2c1 | – | – | – | 9.9 | 9.1 | 26 | > 50000 | > 50000 | 104 | 0.8 | 29.7 | 3.8 | 49 | > 50000 | 2 | > 50000 | 1820 | Activity (Mus musculus [24]): 29% |
| C[C@]1(c2cccc(Cn3c(=O)n(-c4noc5cc(Cl)ccc45)c4ccccc43)c2)OC(=O)NC1=O | Active | Active | 84 | – | – | 101 | – | – | – | – | – | – | – | – | – | – | – | – |
| C[C@]1(c2cccc(Cn3c(=O)n(-c4noc5cc(Cl)ccc45)c4ccccc43)c2)OC(O)=NC1=O | – | – | – | 49.1 | 102 | – | > 50000 | > 50000 | 1160 | 1.9 | 26.5 | 3 | 117 | – | – | – | – | Activity (Mus musculus [25]): Non-toxic |
